# V1R ag counter: counter-screen for oxytocin receptor agonists: human V1a receptor agonists; activation, % at 3 µM; 0.25% of 320,000 active; AID 2797; CHO-V1R cells, Fluo-8 calcium fluorescence, agonist mode; 0% DMSO, 100% 3 nM vasopressin;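 active = activation above the mean activation of all tested compounds plus 3 SD, per screening run, cut at about 20% in these data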;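 also: signal is peak over basal fluorescence ratio across a 100 second FLIPR read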
# Target sequence (P37288 whole entry, looked up): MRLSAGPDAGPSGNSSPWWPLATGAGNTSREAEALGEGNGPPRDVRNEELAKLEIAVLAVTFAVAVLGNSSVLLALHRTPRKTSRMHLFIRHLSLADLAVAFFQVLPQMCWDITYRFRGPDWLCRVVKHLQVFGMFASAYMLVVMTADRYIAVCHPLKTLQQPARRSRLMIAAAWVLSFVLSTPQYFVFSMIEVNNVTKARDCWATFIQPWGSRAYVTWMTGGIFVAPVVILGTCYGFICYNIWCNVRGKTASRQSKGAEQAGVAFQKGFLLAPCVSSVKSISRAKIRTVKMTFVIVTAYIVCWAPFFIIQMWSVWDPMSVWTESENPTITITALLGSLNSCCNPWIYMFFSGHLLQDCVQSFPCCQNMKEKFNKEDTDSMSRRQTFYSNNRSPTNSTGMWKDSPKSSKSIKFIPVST
# TRPN1 ag: agonists of zebrafish TRPN1 channel; HEK293 zebrafish TRPN1-YFP, Fluo-8 calcium fluorescence; 100% = response to 87 µM carbachol; activation, % at 3 µM; 0.18% of 220,000 active;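 active = activation above its plate's cutoff, the mean activation of test wells on that plate plus 3 SD, cut at about 19% in these data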;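 also: 0% = DMSO alone and 100% = 87 µM carbachol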
#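 System: zebrafish TRPN1-YFP in HEK293 cells / Dosing: 3 µM single point / Timing: dye loading 1 h at 37 °C, then 30 min room temperature / Signal: Fluo-8 calcium fluorescence, excitation 470-495 nm, emission 515-575 nm / Read-out basis: percent activation from peak over basal fluorescence ratio, control-normalized / Control set: high carbachol 87 µM, low DMSO alone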
# OXTR potentiate: human OXTR potentiation | P30559 | CHO-OTR cells, Fluo-8 calcium fluorescence, potentiator mode; 0% = oxytocin EC15, 100% = EC100 | activation, % at 3 µM | 0.061% of 320,000 active | AID 2445;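 active = activation above that plate's cutoff, the mean activation of tested compounds plus 3 SD, cut at about 6.6% in these data, passing the limit was not always enough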;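 also: 100% uses oxytocin at 75 nM as the full agonist control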
#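 Assay system: CHO cell line stably expressing human OTR | Also added: Oxytocin at about EC15, sub-maximal agonist stimulus | Times: Compound 6 min at room temperature before oxytocin, 100 s read | Measured by: Fluo-8 intracellular calcium fluorescence, ex 470-495, em 515-575 nm | Controls: EC15 oxytocin alone as 0%, 75 nM oxytocin as 100%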
# TRPML3 ag: activates the human TRPML3 channel. Q8TDD5. HEK293 TRPML3-YFP, Fluo-8 calcium fluorescence; 100% = the carbachol control signal. activation, % at 3 µM. 0.29% of 220,000 active. AID 1448;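 active = activation above its plate's cutoff, the mean activation of the plate's test wells plus 3 SD, cut at about 12% in these data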;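 also: 0% = DMSO only wells and 100% = carbachol wells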
#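 Test system: HEK293 cells stably carrying human TRPML3-YFP; Doses: single dose, 3 µM final nominal compound, 0.3% DMSO final; Schedule: dye loading 1 h 37 °C then 30 min ambient, 125 s read; Technique: Fluo-8 calcium fluorescence; Benchmarks: high control carbachol 87 µM, low control DMSO.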
# OXTR agonist: human OXTR agonism | AID 2435 | P30559 | CHO-OTR cells, Fluo-8 calcium fluorescence; normalized: DMSO 0%, oxytocin 100% | activation, % at 3 µM | 0.32% of 320,000 active;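 active = activation above the mean of all tested compounds plus 3 SD, cutoff set per screening run, cut at about 20% in these data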;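 also: peak over basal fluorescence ratio from a 100 s FLIPR kinetic read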
# * = called active by the depositor; · = no result given. Hits are enriched below; roughly 0.55% of the tested compounds scored in any of these assays.
SMILES,V1R ag counter,TRPN1 ag,OXTR potentiate,TRPML3 ag,OXTR agonist
N#CC(C#N)=C1C=C2C=C(N3CCOCC3)CCC2CC1 (stereo unspecified),·,169.4*,·,73.9*,·
COc1ccc(NS(=O)(=O)c2ccc(C(=O)N3CCCCCC3)cc2)cc1,24.1*,·,-12.4,·,26.9*
Cc1cccc(NC(=S)NC(=O)CCc2ccccc2)c1,-0.6,-1.4,-9.1,-0.1,-2.9
O=C(NCc1ccccc1C(F)(F)F)c1cccc2c1C(=O)c1ccc(N3CCCCC3)cc1S2(=O)=O,24.8*,·,-11.1,·,24.5*
Cc1ccc(C)c(CN2CCC(CNC(=O)Nc3ccc(C)c(C)c3)CC2)c1,3.4,·,-19.8,·,3.0
O=C(/C=C/c1cccs1)NC(=S)NNC(=O)c1ccccc1O,14.2,20.9*,-12.2,14.5*,17.8
Cc1ccc(Cn2nnc(C(=O)Nc3cc(C)ccc3C)c2N)cc1,23.5*,5.3,-8.8,3.9,20.4*
Cc1ccc(NS(=O)(=O)c2ccc(C(=O)N3CC(C)OC(C)C3)cc2)cc1 (stereo unspecified),37.4*,·,-17.4,·,41.0*
CCC(C)(C(=O)NC1CCCCC1)N(C(=O)Cc1cccs1)c1ccccc1 (stereo unspecified),18.4,-1.3,-12.2,-1.1,22.9*
COc1ccccc1CNC(=O)CCC(=O)N1CCOc2ccc(C)cc21,-0.9,·,-4.1,·,-0.9
Clc1ncccc1-c1nc2ccccc2s1,-1.6,-1.7,4.5,0.1,-2.5
Cc1ccnc(SCC(=O)c2cc3ccccc3o2)n1,0.5,0.9,-13.4,0.0,0.3
CC(C)CCNC(=S)Nc1ccc([N+](=O)[O-])cc1,5.8,24.3*,-6.8,13.5*,7.8
CCN(CC)S(=O)(=O)c1ccc(NC(=O)c2ccc(OCC3CCCO3)cc2)cc1 (stereo unspecified),12.3,·,-12.1,·,13.9
COCCNC(=S)N/N=C/c1ccc(N2CCOCC2)cc1,0.7,0.2,-12.2,1.0,-0.5
CC1CCCCC1NC(=O)COC(=O)C12CC3CC(CC(Cl)(C3)C1)C2 (stereo unspecified),-1.9,-0.1,-8.3,0.5,-2.6
COc1cc(OC)c(Cl)cc1N,7.7,0.8,-1.3,0.5,0.6
CCc1cccc(CN2CCC(CNC(=O)Nc3ccc(Cl)cc3)CC2)c1,3.7,3.2,-12.5,1.9,7.1
Cc1cc(/C=C2\C(=N)N3N=C(C(C)C)SC3=NC2=O)c(C)n1Cc1ccccc1,43.9*,9.6,-22.0,2.8,47.7*
Cc1onc(-c2ccccc2)c1C(=O)NNC(=O)c1ccccc1,0.0,·,-0.6,·,-0.6
Cc1ccc(S(=O)(=O)Nc2cccc(C(=O)NC3CCN(Cc4ccccc4)CC3)c2)cc1F,2.0,·,-17.6,·,1.9
Cc1onc(-c2ccccc2)c1C(=O)NNC(=S)NC(=O)c1ccc(Cl)cc1Cl,101.5*,7.1,-11.7,1.7,101.9*
CCOC(=O)c1ccc(NC(=S)N2CCSC2c2ccc(Cl)cc2)cc1 (stereo unspecified),39.0*,5.2,-11.8,3.1,37.5*
COc1ccc(-c2csc(NC(=O)CSCc3c(C)noc3C)n2)c(OC)c1,-1.1,·,-17.5,·,-2.0
COc1ccc2noc3c2c1C(=O)c1ccccc1-3,221.2*,·,-8.8,·,168.8*
C=C1CCN([C@@H](CC(C)C)C(=O)Nc2nc3ccc(Cl)cc3s2)S(=O)(=O)c2ccccc21,1.9,·,1.3,·,-0.1
O=C(NC(Nc1nc2ccc([N+](=O)[O-])cc2s1)(C(F)(F)F)C(F)(F)F)c1ccccc1Cl,4.7,22.8*,-10.5,23.4*,2.1
Nc1c(C(=O)NCC2CCCO2)sc2nc3c(c(-c4ccco4)c12)CC/C3=C\c1ccco1 (stereo unspecified),·,2.6,·,0.3,·
CCOC(=O)/C(=C\C=C1/Sc2ccccc2N1CC)C(C)=O,40.4*,29.9*,-12.1,19.9*,59.6*
CCN(Cc1ccccc1)S(=O)(=O)c1ccc(C(=O)N(CCCN(C)C)c2nc3c(C)c(C)ccc3s2)cc1,4.0,·,-10.7,·,5.8
